Source: ChEMBL document CHEMBL1135644, “Effect of spermine conjugation on the cytotoxicity and cellular transport of acridine” (J Med Chem, 2002)

Key:
CHO [1] = assay: Cellular uptake of conjugates in CHO cells at a concentration of 10 uM (+/-15% SEM); format: functional, cell-based; conditions: Cricetulus griseus
Outline: (§1)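 Conjugates added 24 h after seeding (1 × 10^5 cells/mL, RPMI 1640 with 10% FCS and 2 mM aminoguanidine; proline added for CHO-MG) and left for 24 h. Cells were washed in 0.14 M NaCl, sonicated in 0.2 N HClO4/2 M NaCl and held 16 h at 4 °C. Conjugate in the supernatant was measured by fluorimetry against standards and expressed per mg protein (Folin). Mean of three determinations (±15%).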

CHO [2] = assay: Cellular uptake of conjugates in CHO cells at a concentration of 2 uM (+/-15% SEM); format: functional, cell-based; conditions: Cricetulus griseus; outline: as §1
CHO-MG [3] = assay: In vitro 25% cell growth inhibition by the compound in CHO-MG cells; format: functional, Cricetulus griseus
Outline: (§2)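 CHO or CHO-MG cells were trypsinized and plated singly at 2 × 10^3 cells/mL in RPMI 1640/10% FCS with 2 mM aminoguanidine (proline for CHO-MG). Conjugates were added after overnight incubation, with 48 h exposure. Growth was read by MTT formazan absorbance at 540 nm relative to untreated controls. The value is the concentration giving 25% or 50% growth inhibition.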

CHO-MG [4] = assay: In vitro 25% cell growth inhibition by the compound in CHO-MG cells with 5 mM DFMO addition; format: functional; conditions: Cricetulus griseus
Outline: (§3)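 CHO or CHO-MG cells were plated at 2 × 10^3 cells/mL and incubated overnight. Conjugates and 5 mM DFMO were then added together, with 2 mM aminoguanidine present, for 48 h. MTT absorbance at 540 nm was expressed relative to DFMO-treated controls. The value is the concentration inhibiting growth 25% or 50%.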

CHO-MG [5] = assay: In vitro 50% cell growth inhibition by the compound in CHO-MG cells; format: functional, cell-based; conditions: Cricetulus griseus; outline: as §2
CHO-MG [6] = assay: In vitro 50% cell growth inhibition by the compound in CHO-MG cells with 5 mM DFMO addition; format: functional, cell-based; conditions: Cricetulus griseus; outline: as §3
CHO-MG [7] = assay: Cellular uptake of conjugates in CHO-MG cells at a concentration of 10 uM (+/-15% SEM); format: functional, cell-based; conditions: Cricetulus griseus; outline: as §1
CHO-MG [8] = assay: Cellular uptake of conjugates in CHO-MG cells at a concentration of 2 uM (+/-15% SEM); format: functional, cell-based; conditions: Cricetulus griseus; outline: as §1
CHO [9] = assay: In vitro 50% cell growth inhibition by the co mpound in CHO cells with 5 mM DFMO addition; format: functional, cell-based; conditions: Cricetulus griseus; outline: as §3
CHO [10] = assay: In vitro 25% cell growth inhibition by the compound in CHO cells; format: functional; conditions: Cricetulus griseus; outline: as §2
CHO [11] = assay: In vitro 25% cell growth inhibition by the compound in CHO cells with 5 mM DFMO addition; format: functional; conditions: Cricetulus griseus; outline: as §3
L1210 [12] = assay: In vitro 50% cell growth inhibition by the compound in L1210 cells; format: functional, cell-based; conditions: Mus musculus
Outline: (§4)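 L1210 cells were seeded at 5 × 10^4 cells/mL with conjugate added at seeding, in medium with 2 mM aminoguanidine, for 48 h exposure. Growth was measured by MTT absorbance at 540 nm relative to untreated controls.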

L1210 [13] = assay: In vitro 50% cell growth inhibition by the compound in L1210 cells with 5 mM DFMO addition; format: functional, cell-based; conditions: Mus musculus
Outline: (§5)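 L1210 cells were seeded at 5 × 10^4 cells/mL, and conjugate plus 5 mM DFMO were added at seeding with 2 mM aminoguanidine present. After 48 h, growth was read by MTT at 540 nm relative to DFMO-only controls.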

L1210 [14] = assay: In vitro 25% cell growth inhibition by the compound in L1210 cells; format: functional; conditions: Mus musculus; outline: as §4
L1210 [15] = assay: In vitro 25% cell growth inhibition by the compound in L1210 cells with 5 mM DFMO addition; format: functional; conditions: Mus musculus; outline: as §5
L1210 [16] = assay: Inhibition of [14C]SPD uptake by the compound in 5 min initial rate transport assay in L1210 cells; format: functional, cell-based, Mus musculus
L1210 [17] = assay: Cellular uptake of conjugates in L1210 cells (control) at a concentration of 0.5 uM (+/-15% SEM); format: functional, cell-based; conditions: Mus musculus
Outline: (§6)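 L1210 cells were seeded at 2 × 10^5 cells/mL with conjugate added at seeding, in medium containing 2 mM aminoguanidine, and cultured 24 h. Washed cells were extracted in 0.2 N HClO4/2 M NaCl for 16 h at 4 °C. Intracellular conjugate was quantified by fluorimetry and expressed as nmol/mg protein. Mean of three determinations (±15%).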

L1210 [18] = assay: Cellular uptake of conjugates in L1210 cells (control) at a concentration of 10 uM (+/-15% SEM); format: functional, cell-based; conditions: Mus musculus; outline: as §6
L1210 [19] = assay: Cellular uptake of conjugates in L1210 cells (control) at a concentration of 2 uM (+/-15% SEM); format: functional, cell-based; conditions: Mus musculus; outline: as §6
L1210 [20] = assay: Cellular uptake of conjugates in L1210 cells in presence of 500 uM SPD at a concentration of 0.5 uM (+/-15% SEM); format: functional, cell-based; conditions: Mus musculus
Outline: (§7)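 Same as the L1210 uptake assay: seeded at 2 × 10^5 cells/mL, conjugate plus 500 μM spermidine added together at seeding, 24 h exposure. Extraction in HClO4/NaCl, fluorimetric quantitation, normalized to protein. Mean of three determinations (±15%).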

L1210 [21] = assay: Cellular uptake of conjugates in L1210 cells in presence of 500 uM SPD at a concentration of 10 uM (+/-15% SEM); format: functional, cell-based; conditions: Mus musculus; outline: as §7
L1210 [22] = assay: Cellular uptake of conjugates in L1210 cells in presence of 500 uM SPD at a concentration of 2 uM (+/-15% SEM); format: functional, cell-based; conditions: Mus musculus; outline: as §7
L1210 [23] = assay: Cellular uptake of conjugates in L1210 cells pretreated with 5 mM DFMO at a concentration of 0.5 uM (+/-15% SEM); format: functional, cell-based; conditions: Mus musculus
Outline: (§8)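 L1210 cells were seeded at 10^5 cells/mL in medium with 5 mM DFMO, and conjugates were added 24 h later. Cells were harvested after a further 24 h, extracted in 0.2 N HClO4/2 M NaCl and assayed by fluorimetry, expressed per mg protein. Mean of three determinations (±15%).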

L1210 [24] = assay: Cellular uptake of conjugates in L1210 cells pretreated with 5 mM DFMO at a concentration of 10 uM (+/-15% SEM); format: functional, cell-based; conditions: Mus musculus; outline: as §8
L1210 [25] = assay: Cellular uptake of conjugates in L1210 cells pretreated with 5 mM DFMO at a concentration of 2 uM (+/-15% SEM); format: functional, cell-based; conditions: Mus musculus; outline: as §8
Nucleic Acid = assay: Drug concentration required to produce 50% inhibition of fluorescence bound ethidium to CT-DNA (1.26:1) (+/-SEM 5%); format: functional; conditions: Bos taurus
Outline: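 Ethidium displacement: 1 μM CT-DNA with 1.26 μM ethidium bromide; conjugate stock added serially. Fluorescence was read at excitation 546 nm and emission 595 nm. The value is the conjugate concentration cutting DNA-bound ethidium fluorescence by 50%. Mean of three determinations (±5%).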

[26] = Ratio of cellular uptake in CHO cells to that of CHO-MG cells 2 uM; format: functional
[27] = Ratio of cellular uptake in CHO cells to that of CHO-MG cells at 10 uM; format: functional
CHO [28] = assay: In vitro 50% cell growth inhibition by the compound in CHO cells; format: functional, cell-based; conditions: Cricetulus griseus; outline: as §2
CHO [29] = assay: Cellular uptake of conjugates in CHO cells at a concentration of 2.5 uM (+/-15% SEM); format: functional, cell-based; conditions: Cricetulus griseus; outline: as §1
CHO-MG [30] = assay: In vitro 50% cell growth inhibition by the compound in CHO-MG cells (control); format: functional, cell-based; conditions: Cricetulus griseus; outline: as §2
CHO-MG [31] = assay: Cellular uptake of conjugates in CHO-MG cells at a concentration of 2.5 uM (+/-15% SEM); format: functional, cell-based; conditions: Cricetulus griseus; outline: as §1
CHO [32] = assay: In vitro 50% cell growth inhibition by the compound in CHO cells (control); format: functional, cell-based; conditions: Cricetulus griseus; outline: as §2
L1210 [33] = assay: In vitro 50% cell growth inhibition by the compound in L1210 cells (control) with 5 mM DFMO addition; format: functional, cell-based; conditions: Mus musculus; outline: as §5
L1210 [34] = assay: Cellular uptake of conjugates in L1210 cells (control) at a concentration of 5 uM (+/-15% SEM); format: functional, cell-based; conditions: Mus musculus; outline: as §6
L1210 [35] = assay: Cellular uptake of conjugates in L1210 cells in presence of 500 uM SPD at a concentration of 5 uM (+/-15% SEM); format: functional, cell-based; conditions: Mus musculus; outline: as §7
[36] = Ratio of cellular uptake in CHO cells to that of CHO-MG cells at 2.5 uM; format: functional

Cl.NCCCNCCCCNCCCNCCCCCNC(=O)c1c2ccccc2nc2ccccc12
Uptake (nM (mg of protein)-1) (CHO [1]): 0.125 | Uptake (nM (mg of protein)-1) (CHO [2]): 0.034 | IC25 (CHO-MG [3]): 10.5 µM | IC25 (CHO-MG [4]): 6 µM | IC50 (CHO-MG [5]): 31 µM | IC50 (CHO-MG [6]): 23 µM | Uptake (nM (mg of protein)-1) (CHO-MG [7]): 0.112 | Uptake (nM (mg of protein)-1) (CHO-MG [8]): 0.032 | IC50 (CHO [9]): 2 µM | IC25 (CHO [10]): 10.8 µM | IC25 (CHO [11]): 0.025 µM | IC50 (L1210 [12]): 41 µM | IC50 (L1210 [13]): 6.6 µM | IC25 (L1210 [14]): 22 µM | IC25 (L1210 [15]): 0.1 µM | Ki (L1210 [16]): 0.097 µM | Uptake (nM (mg of protein)-1) (L1210 [17]): 0.033 | Uptake (nM (mg of protein)-1) (L1210 [18]): 0.279 | Uptake (nM (mg of protein)-1) (L1210 [19]): 0.064 | Uptake (nM (mg of protein)-1) (L1210 [20]): 0.016 | Uptake (nM (mg of protein)-1) (L1210 [21]): 0.262 | Uptake (nM (mg of protein)-1) (L1210 [22]): 0.049 | Uptake (nM (mg of protein)-1) (L1210 [23]): 0.113 | Uptake (nM (mg of protein)-1) (L1210 [24]): 0.631 | Uptake (nM (mg of protein)-1) (L1210 [25]): 0.217 | Concentration for 50% ethidium displacement from DNA (C50) (Nucleic Acid): 120 nM | Ratio [26]: 1.1 | Ratio [27]: 1.1 | IC50 (CHO [28]): 25 µM

Cl.NCCCNCCCCNCCCNCCCNC(=O)c1c2ccccc2nc2ccccc12
Uptake (nM (mg of protein)-1) (CHO [1]): 0.1 | Uptake (nM (mg of protein)-1) (CHO [29]): 0.014 | IC50 (CHO-MG [30]): 35 µM | Uptake (nM (mg of protein)-1) (CHO-MG [7]): 0.108 | Uptake (nM (mg of protein)-1) (CHO-MG [31]): 0.017 | IC50 (CHO [32]): 30 µM | IC50 (L1210 [12]): 43 µM | IC50 (L1210 [33]): 2.2 µM | IC25 (L1210 [14]): 22 µM | IC25 (L1210 [15]): 0.09 µM | Ki (L1210 [16]): 0.097 µM | Uptake (nM (mg of protein)-1) (L1210 [18]): 0.239 | Uptake (nM (mg of protein)-1) (L1210 [34]): 0.086 | Uptake (nM (mg of protein)-1) (L1210 [21]): 0.221 | Uptake (nM (mg of protein)-1) (L1210 [35]): 0.073 | Uptake (nM (mg of protein)-1) (L1210 [24]): 0.587 | Concentration for 50% ethidium displacement from DNA (C50) (Nucleic Acid): 120 nM | Ratio [27]: 0.93 | Ratio [36]: 0.83
